Assay results pooled from the literature.
Protocols differ between the studies behind these lines.
Target: Myosin-IIIa (MYO3A, Homo sapiens, UniProt Q8NEV4)

Compound	effect on	method	concentration	remaining binding
CCN1CCN(Cc2ccc(C(=O)Nc3ccc(C)c(Oc4ccc5c(c4)CC(=O)N5)c3)cc2C(F)(F)F)CC1	binding	competition with immobilised ligand	1 µM	100%
CN(C)c1nccc(-c2cnn3ncccc23)n1	binding		1 µM	100%
CCC(=N\O)/C(C)=C/c1ccc(F)cc1	cell-free assay	competition with immobilised ligand	1 µM	100%
COc1cnc(Nc2cccc(S(N)(=O)=O)c2)nc1N1CCN(c2ccccc2)CC1	binding	competition with immobilised ligand	1 µM	100%
c1cnn2ncc(-c3ccnc(N4CCC45COC5)n3)c2c1	binding		1 µM	55%
O=C(c1ccc(Nc2ncc(Cl)c(-c3cc4ccccc4s3)n2)cc1)N1CCC(N2CCCC2)CC1	binding	competition with immobilised ligand	1 µM	91%
COc1ccnn2ncc(-c3ccnc(N(C)C)n3)c12	binding		1 µM	96%
O=C(NCCCN1CCOCC1)c1ccc(Nc2ncc(Cl)c(-c3ccc(Cl)s3)n2)cc1	binding	competition with immobilised ligand	1 µM	95%
O=C(Nc1c[nH]nc1C(=O)NC1CCNCC1)c1cc(F)cc(F)c1	binding	competition with immobilised ligand	1 µM	94%
CS(=O)(=O)c1cc(C2(NC(=O)c3cncc4c3cnn4-c3ccc(F)cc3)CC2)ccn1	cell-free assay	competition with immobilised ligand	1 µM	85%
O=C(NCCCN1CCOCC1)c1ccc(Nc2nccc(-c3cc4ccccc4s3)n2)cc1	binding	competition with immobilised ligand	1 µM	87%
C[C@@H](c1ccc(-n2cnc3c(N)ncnc32)cc1)N1CCc2nn(C)c(Cc3ccccc3)c2C1=O	binding	competition with immobilised ligand	0.1 µM	97%
F[C@@H]1CCN(c2nccc(-c3cnn4ncccc34)n2)C1	binding		1 µM	93%
c1ccc(N2CCN(Cc3nc4ccccc4[nH]3)CC2)nc1	binding	competition with immobilised ligand	1 µM	100%
C[C@@H]1CCN(c2nccc(-c3cnn4ncccc34)n2)C1	binding		1 µM	100%
C[C@@H]1CN(c2cc(-c3nn(C)c4ccc(OC5(C)CC5)cc34)ncn2)C[C@H](C)O1	cell-free assay	competition with immobilised ligand	1 µM	100%
c1cncc(-c2cccc(Nc3nccc(NC4CCCCC4)n3)c2)c1	binding	competition with immobilised ligand	10 µM	99%
CCC(=O)N[C@H]1CC[C@@H](C(=O)N(C)c2ccc(-c3nc4ccccc4o3)cc2)C1	cell-free assay	competition with immobilised ligand	1 µM	100%
CN(c1nccc(-c2cnn3ncccc23)n1)C1CC1	binding		1 µM	77%
Cc1c(NC(=O)c2cc(C(N)=O)nc3cc(F)ccc23)c(C(F)(F)F)nn1Cc1ccc(C#N)cc1	binding	competition with immobilised ligand	1 µM	91%
FC(F)(F)Oc1cccc(-c2cnc3ccc(-c4ccncc4)nn23)c1	cell-free assay	competition with immobilised ligand	5 µM	82%
